From PubChem BioAssay
Sampled rows, rich in hits. Any-hit rate of the full collection: about 2.5%.
IMP-1 inhibitor: inhibitors of Pseudomonas aeruginosa IMP-1 metallo-beta-lactamase; purified IMP-1, nitrocefin hydrolysis, epi-absorbance fluorescence; inhibition, % at 5.6 µM; AID 1556; actives 0.45% (n = 290,000);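 active means inhibition above the mean plus 3 SD of all compounds in the same screening run, cut at about 4.5% in these data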;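 further: 0% = IMP-1 with DMSO and 100% = DMSO wells lacking enzyme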
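Assay system: purified recombinant IMP-1 beta-lactamase. Input: IMP-1 0.2 nM before substrate addition. Buffer or medium: Zinc- and detergent-supplemented HEPES buffer, pH 7.1. Schedule: 25 °C, 15 min preincubation, 25 min reaction. Signal: Epi-absorbance fluorescence, 480 nm excitation, 530 nm emission. Evaluation: percent inhibition from optical density relative to buffer-blank wells.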
VIM-2 inhibitor: blocks Pseudomonas aeruginosa VIM-2 metallo-beta-lactamase | purified VIM-2, nitrocefin hydrolysis, epi-absorbance fluorescence | inhibition, % at 5.6 µM | actives 0.89% (n = 290,000) | AID 1527;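 active means inhibition above the mean of all tested compounds plus 3 SD, cutoff set per screening run, cut at about 7.5% in these data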;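 further: red hydrolysis product quenches plate fluorescence so inhibitors raise well fluorescence; 0% = enzyme with DMSO and 100% = DMSO without enzyme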
dFosB act: mouse delta FosB homodimer activation. P13346. purified delta FosB, TAMRA-CDK5 oligo fluorescence polarization; percent of positive-control signal above neutral wells. activation, % at 25 µM. actives 0.99% (n = 340,000). AID 493131;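 active means mean activation above about 17%, with every replicate also reaching it, limit read from the data, passing the limit was not always enough; inconclusive means only one of the two conditions met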
Target sequence (P13346 whole entry, looked up): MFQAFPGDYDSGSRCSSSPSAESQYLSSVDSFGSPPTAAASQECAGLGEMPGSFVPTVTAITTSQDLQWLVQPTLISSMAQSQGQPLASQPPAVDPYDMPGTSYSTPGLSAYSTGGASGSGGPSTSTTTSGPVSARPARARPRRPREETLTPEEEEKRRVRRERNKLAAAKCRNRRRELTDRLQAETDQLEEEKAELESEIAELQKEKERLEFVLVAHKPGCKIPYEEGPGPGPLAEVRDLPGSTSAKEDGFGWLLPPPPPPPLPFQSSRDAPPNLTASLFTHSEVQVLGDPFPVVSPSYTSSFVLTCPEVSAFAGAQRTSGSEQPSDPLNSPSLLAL
m5-HT2A agonist: mouse HTR2A agonism via beta-arrestin recruitment. CHO-K1 mHTR2A beta-arrestin complementation, luminescence; percent of 30 µM serotonin response. activation, % at 7.6 µM. actives 0.66% (n = 360,000). AID 624169;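 active means activation above a run cutoff, the mean activation of all tested compounds plus 3 SD, cut at about 14% in these data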;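 further: 0% = plate median of compound wells and 100% = 30 µM serotonin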
* = called active by the depositor; ? = inconclusive; . = no result given.

SMILES | IMP-1 inhibitor | VIM-2 inhibitor | dFosB act | m5-HT2A agonist
CCN(CC)CCCNC(=O)c1cn(CC)c2cc(N3CCN(C(=O)c4ccco4)CC3)c(F)cc2c1=O | -2.7 | 11.7* | -5.0 | -3.6
N#Cc1ccccc1OCCN1C(=O)c2ccccc2C1=O | -4.4 | -0.7 | 2.4 | -5.2
COCCNc1nc(SC)nc2sc3c(c12)CCN(C)C3 | -0.1 | 9.8* | -5.3 | -9.5
CCn1c(=O)c2cc(C(=O)N(C)CC(OC)OC)sc2c2ccccc21 | -2.9 | 7.0 | -15.9 | -2.9
COc1ccc(C(=O)N/N=C\c2coc3ccccc3c2=O)cc1 | -1.7 | -4.5 | -6.2 | 1.9
C=CCn1c(=N)c(C(=O)NCCCOC)cc2c(=O)n3ccccc3nc21 | -3.1 | 6.7 | -4.4 | -1.2
Cc1cc(C2N=C(N)Nc3nc4ccccc4n32)c(C)n1-c1ccccc1Cl (stereo not drawn) | -3.5 | -4.0 | 75.6* | -0.1
COc1ccc(C(=O)Nc2cccc([N+](=O)[O-])c2)cc1Br | -2.4 | -0.4 | 5.9 | -2.2
Cc1ccc(Nc2nc(N)nc(CSc3ncccn3)n2)cc1 | -2.0 | -5.5 | -2.5 | -1.1
CCOC(=O)N1CCN(C(=O)Cn2nc(C)n3nc(-c4ccc(OC)cc4)cc3c2=O)CC1 | -4.7 | -1.1 | -2.9 | 0.5
Cc1ccc(-n2c(C)cc(C3N=C(N)Nc4nc5ccccc5n43)c2C)c(C)c1 (stereo not drawn) | -2.8 | -3.6 | 64.6* | -3.1
O=C(NCc1ccco1)c1cnn2c(C(F)(F)F)cc(-c3cccs3)nc12 | -3.0 | 9.3* | -9.8 | -3.3
CN1CCN(CC(=O)Nc2c(C(=O)c3ccccc3)oc3ccccc23)CC1 | -2.2 | 10.3* | -17.1 | -0.1
COC(=O)N/N=C/c1ccc(-c2ccccc2Cl)o1 | 0.3 | -1.0 | 4.4 | -7.0
O=C(CCS(=O)(=O)c1ccccc1)OCC(=O)N1CCN(S(=O)(=O)c2ccc(Cl)cc2)CC1 | . | . | 1.6 | 7.5
O=C1c2ccccc2C(=O)N1Nc1ccc([N+](=O)[O-])cc1[N+](=O)[O-] | 4.5* | -1.0 | -0.7 | -9.5
COCCn1c(=O)[nH]c2cc(C(=O)N3CCN(c4ccccc4OC)CC3)ccc2c1=O | -2.2 | -1.1 | -3.2 | 8.5
CCCCN(C)CCNC(=O)c1cc2c(-c3ccccc3F)nn(C)c2s1 | -2.1 | 11.0* | -46.6 | -7.1
COc1ccc(-c2cc(C(F)(F)F)n3nc(C(=O)NCc4ccco4)cc3n2)cc1OC | -0.6 | 8.7* | -11.0 | -3.3
O=C(c1cc2ccccc2o1)N1CCN=C1SCc1cccnc1 | -0.7 | 9.4* | -20.9 | 2.4
CC(Oc1ccc2c3c(c(=O)oc2c1)CCCC3)C(=O)NCc1cccnc1 (stereo not drawn) | -2.6 | 2.8 | -5.8 | 4.5
COc1ccc(NS(=O)(=O)c2cc(NC(=O)c3cc(F)c(F)cc3Cl)ccc2N2CCOCC2)cc1 | . | . | 20.7* | -5.1
Cc1ccc(S(=O)(=O)N2CCN(C(=O)C(O)c3ccccc3)CC2)cc1 (stereo not drawn) | . | . | . | 1.0
Cc1cc(C)n(-c2cccc(Cl)c2C#N)n1 | -4.2 | 8.7* | 0.0 | -2.1
COc1cccc(N2C(=NC(=O)C3CCCCC3)SC3CS(=O)(=O)CC32)c1 (stereo not drawn) | -3.4 | -1.6 | -5.2 | -1.2
SMILES | IMP-1 inhibitor | VIM-2 inhibitor | dFosB act | m5-HT2A agonist
CCOc1cc(C(=S)N2CCN(C)CC2)ccc1OCC(=O)N1CCCC1 | -0.1 | 3.8 | 2.0 | 4.6
Cn1nc(C(=O)Nc2ccc(Cl)cc2)cc1C(=O)Nc1ccc(Cl)cc1 | -4.7 | -1.9 | 8.3 | 4.4
COc1ccc(/C=N/n2c(SC)nnc2-c2ccccc2)cc1C | -3.4 | 6.6 | -6.3 | 0.5
C(C#CCCCCCCCCC[n+]1ccccc1)#CCCCCCCCCC[n+]1ccccc1 | 3.5 | -1.0 | 48.6* | -4.4
CCOC(=O)C(C)Sc1nnc2c3ccccc3n(C)c2n1 (stereo not drawn) | -4.7 | 8.8* | 0.0 | 1.5
COc1ccccc1CC(=O)NCc1csc(-c2cccs2)n1 | -1.0 | -3.1 | . | -0.6
COc1ccc2nc(C)cc(N/N=C/c3ccc(F)cc3)c2c1 | -4.3 | 8.6* | -19.9 | 1.9
COc1ccc(CN(C)CCCn2cnc(C(=O)Nc3ccc(C)c(C)c3)n2)cc1OC | . | . | 2.4 | -6.5
Cc1ccc(/C=N/Nc2cc(C)nc(NCc3ccccc3)n2)cc1 | -3.5 | -4.7 | 54.6* | -10.3
Cc1cccc(N=C2NC(=O)C(CO)(CO)S2)c1 | -0.7 | 1.5 | 2.8 | 0.9
Cc1ccc2cc(CN(CCCN(C)C)C(=S)NCc3ccccc3)c(=O)[nH]c2c1C | -2.0 | 9.8* | -3.9 | -1.0
O=C(NCc1ccccn1)c1ccccc1OCc1ccc(F)cc1 | . | . | -4.9 | -4.1
CCC(C)Nc1nc(-c2ccccn2)nc2ccccc12 (stereo not drawn) | 3.4 | 8.2* | -13.4 | -7.7
Cc1ccc(S(=O)(=O)NC(=O)c2ccc(-c3ccc(C)c4ccccc34)o2)cc1 | 4.7* | -4.3 | -1.0 | 5.6
Cc1ccc(SCc2ccc(C(=O)Nc3cccnc3)cc2)cc1 | 14.7* | 1.9 | -1.4 | -2.0
CC1CCN(S(=O)(=O)c2cccc(S(=O)(=O)N3CCOCC3)c2)CC1 | 5.4* | -2.2 | -7.6 | 4.2
CCOC(=O)C(N=Nc1nn[nH]n1)C(C)=O (stereo not drawn) | . | . | . | 0.3
CC(=O)Nc1cccc(-c2cn3ccccc3n2)c1 | -1.3 | -2.9 | -9.6 | 0.1
CN1CCN(CC(=O)n2c3c(c4ccccc42)CCCC3)CC1 | 2.1 | 9.9* | 4.6 | -1.4
CN(C)C(=O)/C(=C\c1ccc(-c2cccc([N+](=O)[O-])c2)o1)NC(=O)c1ccccc1 | 0.5 | 9.2* | -11.9 | -10.7
Cc1ccnc(NC(=O)Cc2ccc(-c3ccccc3)cc2)c1 | 11.7* | -2.4 | -11.3 | 0.2
CC(C)(C)c1n[nH]c(=S)n(/N=C/c2cccs2)c1=O | -3.4 | -3.0 | -13.5 | -1.0
c1cc(Nc2cccc3nccnc23)c2nccnc2c1 | -2.0 | 8.6* | -12.7 | 2.8
CCOc1cc(/C=C2\CCCc3c2nc2ccccc2c3C(=O)O)ccc1OC | 6.9* | 2.7 | -5.1 | 5.8
COc1cc(CNCc2ccncc2)cc(OC)c1OC | 6.1* | 1.4 | 1.1 | -4.2
Cc1cc(C)c(Cc2c(C)nc3c(C(=O)NCc4ccco4)cnn3c2C)c(C)c1 | -5.1 | -3.5 | -9.1 | 5.3
Cc1cccc(S(=O)(=O)NC(=O)C2(C)CCN2C(=O)Cc2cccs2)c1 (stereo not drawn) | . | . | . | 0.6
O=C(NCCCn1ccnc1)C(=O)NCC1OCCN1S(=O)(=O)c1ccccc1 (stereo not drawn) | 13.3* | 4.9 | -1.3 | 1.9
